Measurements: ChEMBL document CHEMBL1255233, “The P-113 fragment of histatin 5 requires a specific peptide sequence for intracellular translocation in Candida albicans, which is independent of cell wall binding” (Antimicrob Agents Chemother, 2008)
Activity calls are given as the source filed them. The rule behind the calls is not given here.

Assays:
Candida albicans [1] = assay: Candidacidal activity against wild type Candida albicans CAF4-2 after 3 hrs by radial diffusion assay in presence of 100 mM NaPB; type: functional, organism-based
How it was run: (§1)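 C. albicans cells grown in YNB were set into underlay gels. Peptides were loaded into punched wells and incubated overnight. Clear-zone diameters (10 units = 1 mm) were plotted against peptide concentration and converted to cell death. Incubation was in 10 mM or 100 mM NaPB. Means and SD from three independent experiments.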

Candida albicans [2] = assay: Candidacidal activity against wild type Candida albicans CAF4-2 at >62 uM after 3 hrs by radial diffusion assay; type: functional, organism-based; how it was run: as §1
Candida albicans [3] = assay: Candidacidal activity against wild type Candida albicans CAF4-2 at >62 uM after 3 hrs by radial diffusion assay in presence of 100 mM NaPB; type: functional, organism-based; how it was run: as §1
[4] = molecular target: Heat shock protein SSA2 (Candida albicans (strain SC5314 / ATCC MYA-2876) (Yeast)) (UniProt P46587); assay: Binding affinity to Candida albicans AKRLIGRKFDDHE region of Ssa2 at 2 uM by chemiluminescence assay
Heat shock protein SSA2 (Candida albicans (strain SC5314 / ATCC MYA-2876) (Yeast)), sequence (P46587 whole entry): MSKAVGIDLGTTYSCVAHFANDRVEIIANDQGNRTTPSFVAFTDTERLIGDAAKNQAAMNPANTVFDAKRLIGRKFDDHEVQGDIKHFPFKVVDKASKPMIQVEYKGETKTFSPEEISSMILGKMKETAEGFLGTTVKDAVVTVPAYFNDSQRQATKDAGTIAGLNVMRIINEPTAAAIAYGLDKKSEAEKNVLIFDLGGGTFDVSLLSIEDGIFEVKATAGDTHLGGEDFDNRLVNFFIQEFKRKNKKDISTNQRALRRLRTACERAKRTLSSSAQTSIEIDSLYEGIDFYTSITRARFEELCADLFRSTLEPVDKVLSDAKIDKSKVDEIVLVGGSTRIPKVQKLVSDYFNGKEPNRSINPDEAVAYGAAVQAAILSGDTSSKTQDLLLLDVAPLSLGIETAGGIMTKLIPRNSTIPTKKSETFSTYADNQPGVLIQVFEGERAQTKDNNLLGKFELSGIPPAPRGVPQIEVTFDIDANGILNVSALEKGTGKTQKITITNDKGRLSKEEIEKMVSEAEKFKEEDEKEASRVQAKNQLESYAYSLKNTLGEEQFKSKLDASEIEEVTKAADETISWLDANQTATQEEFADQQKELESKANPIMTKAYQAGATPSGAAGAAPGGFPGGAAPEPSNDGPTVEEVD
How it was run: (§2)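 Overlapping Ssa2p peptides spotted on cellulose-β-alanine membranes; methanol rinse, TBS (pH 8.0) washes, 2 h blocking in albumin/biotin-free buffer at room temperature. Biotin-labeled peptide (2 µM) in blocking buffer, 3 h at room temperature, washed; streptavidin-HRP (1:20,000) 1 h; chemiluminescent detection and imaging. Repeatability confirmed by reprobing after regeneration (30 min, 50°C).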

[5] = molecular target: Heat shock protein SSA2 (Candida albicans (strain SC5314 / ATCC MYA-2876) (Yeast)) (UniProt P46587); assay: Binding affinity to Candida albicans KRKNKKDISTNQR region of Ssa2 at 2 uM by chemiluminescence assay; how it was run: as §2
Candida albicans [6] = assay: Candidacidal activity against wild type Candida albicans CAF4-2 assessed as cell death at 31.5 uM treated for 1 hr measured after 48 hrs by microdilution plate assay; type: functional
Candida albicans [7] = assay: Candidacidal activity against Candida albicans CAF4-2 having ssa1delta mutation assessed as cell death at 31.5 uM treated for 1 hr measured after 48 hrs by microdilution plate assay; type: functional
Candida albicans [8] = assay: Candidacidal activity against Candida albicans CAF4-2 having ssa2delta mutation assessed as cell death at 31.5 uM treated for 1 hr measured after 48 hrs by microdilution plate assay; type: functional
Candida albicans [9] = assay: Candidacidal activity against Candida albicans CAF4-2 having ssa1delta mutation assessed as cell death below 31.5 uM treated for 1 hr measured after 48 hrs by microdilution plate assay; type: functional, organism-based
Candida albicans [10] = assay: Candidacidal activity against Candida albicans CAF4-2 having ssa2delta mutation assessed as cell death below 31.5 uM treated for 1 hr measured after 48 hrs by microdilution plate assay; type: functional, organism-based
Candida albicans [11] = assay: Candidacidal activity against wild type Candida albicans CAF4-2 assessed as cell death below 31.5 uM treated for 1 hr measured after 48 hrs by microdilution plate assay; type: functional, organism-based
How it was run: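 Candidacidal microdilution assay: 1 x 10^6 cells exposed to peptide for 1 h, diluted to quench, plated on YNB agar. Loss of viability = [1 − (colonies treated/colonies control)] x 100. Means and SD from three independent experiments.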

Candida albicans [12] = assay: Candidacidal activity against Candida albicans CAF4-2 having ssa1delta mutation after 3 hrs by radial diffusion assay; type: functional, organism-based
How it was run: (§3)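 Radial diffusion: C. albicans cells incorporated into underlay gels; peptides loaded into wells punched in the gel and incubated overnight. Clear-zone diameters (no growth) converted to cell death and plotted against peptide concentration. Means and SD of three independent experiments.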

Candida albicans [13] = assay: Candidacidal activity against Candida albicans CAF4-2 having ssa2delta mutation after 3 hrs by radial diffusion assay; type: functional, organism-based; how it was run: as §3
Candida albicans [14] = assay: Candidacidal activity against wild type Candida albicans CAF4-2 after 3 hrs by radial diffusion assay; type: functional, organism-based; how it was run: as §1
Candida albicans [15] = assay: Candidacidal activity against wild type Candida albicans CAF4-2 after 3 hrs by radial diffusion assay in presence of 10 mM NaPB; type: functional, organism-based; how it was run: as §1
[16] = Drug uptake in Candida albicans CAF4-2 beta-ME extracted cell wall protein assessed per 10^7 cells at 31.5 uM within 5 mins by SDS-PAGE in presence of 10 mM NaPB; type: ADME, cell-based
How it was run: (§4)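 Early-log cells (1 x 10^8) washed and suspended in 10 mM NaPB with 31.5 µM biotin-labeled peptide at 37°C with shaking, sampled at timepoints to 90 min. Cell wall released with 1% β-ME in ammonium carbonate pH 8.0, 30 min, 37°C. Extract run on 16% Tricine SDS-PAGE (10 µg/lane), blotted, detected with streptavidin-HRP, quantitated against peptide standards.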

[17] = Drug uptake in Candida albicans CAF4-2 beta-ME extracted cell wall protein assessed per 10^7 cells at 31.5 uM within 15 mins by SDS-PAGE in presence of 10 mM NaPB; type: ADME, cell-based; details: 0.25 h; how it was run: as §4
[18] = Drug uptake in Candida albicans CAF4-2 cytoplasm at 31.5 uM within 5 mins by SDS-PAGE in presence of 10 mM NaPB; type: ADME
How it was run: (§5)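 Cells in 10 mM NaPB with biotin-labeled peptide (31.5–32 µM) at 37°C for 5–90 min. After β-ME cell-wall extraction, cells bead-lysed at 4°C in NaPB with protease inhibitors; cytosol from 13,000 rpm spin. Cytosolic protein (10 µg/lane) on Tricine SDS-PAGE, streptavidin-HRP blot, quantitated against peptide standards.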

[19] = Drug uptake in Candida albicans CAF4-2 cell wall extract at 31.5 uM within 5 mins by SDS-PAGE in presence of 10 mM NaPB; type: ADME, cell-based; details: caf4-2, 5 min
How it was run: (§6)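 Wild-type or ssa2 cells were incubated with biotin-labeled peptide (31.5 µM) in 10 mM NaPB at 37°C for 5–90 min. Cell wall was extracted with 1% β-ME in ammonium carbonate (pH 8.0), 30 min at 37°C. Cytosol was obtained by glass-bead lysis with protease inhibitors. Extracts (10 µg/lane) were run on 16% Tricine SDS-PAGE, blotted, and detected with streptavidin-HRP. Amounts were quantified against peptide standards (0.06125–0.5 µg) and expressed per 10^7 cells.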

Candida albicans [20] = assay: Drug uptake in Candida albicans CAF4-2 assessed as reduction of free drug in cell supernatant at 31.5 uM after 15 mins by slot blot assay; type: ADME, organism-based; details: in vivo, 0.25 h
How it was run: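 Early-log cells (1 x 10^8) were washed and suspended in 10 mM NaPB with biotin-labeled peptide (31.5 µM) for 5–90 min with shaking. After centrifugation at 4°C, supernatants were applied to PVDF by slot blot. The membrane was blocked in 3% milk/TBST, probed with streptavidin-HRP (1:1,000), and developed for remaining free peptide.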

Candida albicans [21] = assay: Drug uptake in Candida albicans CAF4-2 having ssa2delta mutation assessed as reduction of free drug in cell supernatant at 31.5 uM after 30 mins by slot blot assay; type: ADME, organism-based; details: in vivo, 0.5 h
How it was run: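 Supernatant depletion: wt and ssa2 cells (1 x 10^8 in 1 ml 10 mM NaPB) incubated with 31.5 µM biotin-labeled peptide for 5–90 min with shaking. Cells pelleted at 4°C; 50 µl of supernatant slot-blotted onto PVDF, blocked with milk, probed with streptavidin-HRP. Buffer-only cells used as control.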

[22] = Drug uptake in Candida albicans CAF4-2 cytoplasmic extract assessed per 10^7 cells at 31.5 uM within 15 mins by SDS-PAGE in presence of 10 mM NaPB; type: ADME, Cytoplasm; details: 0.25 h; how it was run: as §6
[23] = Drug uptake in Candida albicans CAF4-2 cytoplasmic extract assessed per 10^7 cells at 31.5 uM after 90 mins by SDS-PAGE in presence of 10 mM NaPB; type: ADME, Cytoplasm; details: 1.5 h; how it was run: as §6
[24] = Drug uptake in Candida albicans CAF4-2 having ssa2delta mutation cytoplasmic extract assessed per 10^7 cells at 31.5 uM upto 30 mins by SDS-PAGE in presence of 10 mM NaPB; type: ADME, Cytoplasm; details: 0.5 h; how it was run: as §5

## H-AQRHHGYKRQFH-OH [listing 1 of 2 here]
Candida albicans [1]
  Activity: inactive
Candida albicans [2]
  Activity: Active
Candida albicans [3]
  Activity: inactive
[4]
  Activity: inactive
[5]
  Activity: inactive
Candida albicans [6]
  Activity: < 10%
Candida albicans [7]
  Activity: < 10%
Candida albicans [8]
  Activity: < 10%
Candida albicans [9]
  Activity: inactive
Candida albicans [10]
  Activity: inactive
Candida albicans [11]
  Activity: inactive
Candida albicans [12]
  Activity: inactive
Candida albicans [13]
  Activity: inactive
Candida albicans [14]
  Activity: inactive
Candida albicans [15]
  Activity: Active

## H-AQRHHGYKRQFH-OH [listing 2 of 2 here]
[16]
  Drug uptake: 0.15 µg
[17]
  Drug uptake: 0.2 µg

## H-AKRHHGYKRKFH-OH [listing 1 of 2 here]
Candida albicans [1]
  Activity: inactive
[4]
  Activity: Active
[5]
  Activity: Active
Candida albicans [6]
  Activity: 90%
Candida albicans [7]
  Activity: 90%
Candida albicans [8]
  Activity: 76%
Candida albicans [9]
  Activity: inactive
Candida albicans [10]
  Activity: inactive
Candida albicans [12]
  Activity: Active
Candida albicans [13]
  Activity: inactive
Candida albicans [14]
  Activity: Active
Candida albicans [15]
  Activity: Active

## H-AKRHHGYKRKFH-OH [listing 2 of 2 here]
[18]
  Drug uptake: Active
[19]
  Drug uptake: Active
Candida albicans [20]
  Drug uptake: Active
Candida albicans [21]
  Drug uptake: Active
[16]
  Drug uptake: 0.1 µg
[17]
  Drug uptake: Active
[22]
  Drug uptake: 0.26 µg
[23]
  Drug uptake: 0.2 µg
[24]
  Drug uptake: < 0.2 µg
